This is an account of results in BindingDB's records for doi:10.1021/jm000269t (Amgen, 2000).

The assay deals with T1, Neuropeptide Y receptor type 5 (Homo sapiens, UniProt Q15761).
T1 sequence (Q15761 whole entry): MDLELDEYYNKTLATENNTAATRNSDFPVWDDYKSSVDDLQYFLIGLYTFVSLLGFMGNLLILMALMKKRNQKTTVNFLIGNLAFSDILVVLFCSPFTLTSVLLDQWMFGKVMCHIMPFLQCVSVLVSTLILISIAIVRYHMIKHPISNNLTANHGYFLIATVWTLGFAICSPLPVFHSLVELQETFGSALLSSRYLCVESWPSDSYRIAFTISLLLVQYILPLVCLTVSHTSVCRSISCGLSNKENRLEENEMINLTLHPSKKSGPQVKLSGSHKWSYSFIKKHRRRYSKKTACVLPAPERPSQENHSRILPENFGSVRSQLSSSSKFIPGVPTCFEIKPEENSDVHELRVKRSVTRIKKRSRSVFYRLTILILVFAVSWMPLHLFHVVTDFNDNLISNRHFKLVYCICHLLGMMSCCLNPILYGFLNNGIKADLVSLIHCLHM
As to the kind of experiment: Affinity for human neuropeptide Y receptor Y5, binding was evaluated in an in vitro radioligand [125I]PYY binding assay. Summed up:
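HEK 293 cells expressing human Y5 receptor, harvested in PBS and homogenized in sucrose buffer; membranes washed by repeated 48000g spins and resuspended in MEM/Earle's assay buffer (25 mM HEPES, 0.1% BSA, STI, Pefabloc, pH 7.4). Membranes (200 µg tissue) incubated with compounds and 0.15 nM [125I]PYY, 2 h at 30 °C. Nonspecific binding defined with 1 µM PYY. Filtration read-out; IC50 by nonlinear regression, averaging at least two 6-point curves.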

One may read the IC50 as the point on the concentration scale where inhibition reaches its midpoint. A lower IC50 goes with higher potency.

For `Cc1nc(N2CCCCC2)c2[nH]c(-c3ccc(C)o3)cc2n1` [2-Methyl-6-(5-methyl-furan-2-yl)-4-piperidin-1-yl-5H-pyrrolo[3,2-d]pyrimidine], the IC50 is 0.5 nM.

As for `Cc1ccc(-c2cc3nc(C)nc(N4CCCCC4)c3[nH]2)cc1` [2-Methyl-4-piperidin-1-yl-6-p-tolyl-5H-pyrrolo[3,2-d]pyrimidine], the half-maximal inhibitory concentration (IC50) stood at 0.5 nM.
